Reference: ChEMBL document CHEMBL2034854, “Design, synthesis and biological evaluation of novel amino acid ureido derivatives as aminopeptidase N/CD13 inhibitors” (Bioorg Med Chem, 2012)
pIC50: −log10 of the molar value. Calls of active or inactive are those of the source. The rule behind the calls is not given here.

What was measured:
[1] = target: T1, Aminopeptidase N (Sus scrofa, UniProt P15145); experiment: Inhibition of pig kidney APN using L-Leu-p-nitroanilide as substrate incubated for 5 mins prior to substrate addition measured after 30 mins by UV/VIS spectrophotometry
T1 sequence (P15145 whole entry): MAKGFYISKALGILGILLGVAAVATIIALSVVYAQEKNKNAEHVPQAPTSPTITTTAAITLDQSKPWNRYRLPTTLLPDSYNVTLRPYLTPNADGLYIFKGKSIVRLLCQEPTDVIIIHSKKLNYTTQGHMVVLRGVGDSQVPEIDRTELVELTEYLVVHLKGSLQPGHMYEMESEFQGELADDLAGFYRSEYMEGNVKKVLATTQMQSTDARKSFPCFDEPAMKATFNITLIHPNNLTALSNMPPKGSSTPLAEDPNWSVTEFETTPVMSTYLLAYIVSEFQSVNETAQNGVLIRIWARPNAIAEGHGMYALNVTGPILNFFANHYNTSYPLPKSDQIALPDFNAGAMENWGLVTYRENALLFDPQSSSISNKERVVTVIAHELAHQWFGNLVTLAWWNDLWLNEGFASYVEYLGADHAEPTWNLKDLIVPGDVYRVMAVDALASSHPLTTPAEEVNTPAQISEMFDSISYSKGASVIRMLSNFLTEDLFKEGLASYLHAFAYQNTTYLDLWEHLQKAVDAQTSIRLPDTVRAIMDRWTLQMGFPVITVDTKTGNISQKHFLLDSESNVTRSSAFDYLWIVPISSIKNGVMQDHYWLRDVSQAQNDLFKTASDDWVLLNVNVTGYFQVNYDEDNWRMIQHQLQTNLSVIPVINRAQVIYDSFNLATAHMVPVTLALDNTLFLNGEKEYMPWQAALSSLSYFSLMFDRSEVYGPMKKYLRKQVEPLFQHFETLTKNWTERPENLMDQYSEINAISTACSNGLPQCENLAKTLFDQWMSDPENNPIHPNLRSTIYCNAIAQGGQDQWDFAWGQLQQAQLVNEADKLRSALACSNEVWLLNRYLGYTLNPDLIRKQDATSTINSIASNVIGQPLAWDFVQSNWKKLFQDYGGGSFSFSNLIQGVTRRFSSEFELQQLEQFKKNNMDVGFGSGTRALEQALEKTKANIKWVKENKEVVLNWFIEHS
In short: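 Porcine kidney microsomal APN, 6 μg/mL final, in 50 mM PBS pH 7.2 with 0.5% DMSO final. Inhibitor and enzyme preincubated 5 min at room temperature. Percent inhibition from control and zero-setting OD; IC50 calculated.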

[2] = tested on: ES2; experiment: Antimetastatic activity against human ES2 cells assessed as inhibition of migration through transwell chamber without matrigel coating at 100 ug/mL after 3 hrs by crystal voilet staining; type: functional, cell-based
In short: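 Uncoated transwell inserts. Upper chamber holds compound at 100 µg/mL in RPMI-1640 with 1% FBS, 0.1% DMSO final, plus ES-2 cells (60000 per well). Migration 3 h at 37 °C in CO2. Upper-side cells swabbed away; migrated cells fixed and stained with 0.1% crystal violet, extracted with 33% acetic acid, read at 595 nm. Rate uses treated, control and blank OD. Repeated ≥3 times in triplicate.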

[3] = Antiproliferative activity against human ES2 cells after 48 hrs by MTT assay; type: functional, cell-based; conditions: ES-2, 48 h
In short: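 ES-2 cells grown in RPMI-1640 with 10% FBS, seeded 8000 per well and left to adhere 10 h. Compounds then added at a range of concentrations in the same medium with 0.1% DMSO, 48 h at 37 °C in CO2. MTT added for 4 h; formazan dissolved in DMSO, read at 590 nm. Inhibition from control and zero-setting OD; IC50 calculated; three assays.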

[4] = target: 72 kDa type IV collagenase (Homo sapiens, UniProt P08253); experiment: Inhibition of recombinant MMP2 using succinylated gelatin as substrate incubated for 10 mins prior to substrate addition measured after 1 hr by UV/VIS spectrophotometry
In short: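 Recombinant MMP-2 and compound, both in 50 mM sodium borate pH 8.5, held 10 min at 37 °C. Succinylated gelatin then added for 60 min at 37 °C. Free amines developed with 0.03% picrylsulfonic acid, 20 min at room temperature, read at 450 nm. Inhibition from control and zero-setting OD; IC50 calculated; three assays, SD <10% of means.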

[5] = target: Aminopeptidase N (Homo sapiens, UniProt P15144); experiment: Inhibition of APN in human ES2 cell surface using L-Leu-p-nitroanilide as substrate incubated for 5 mins prior to substrate addition measured after 1 hr by UV/VIS spectrophotometry
In short: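 Enzyme source: intact ES-2 cells, 2 × 10^5 per well, in 10 mM PBS pH 7.4 with 0.1% DMSO final. Inhibitors preincubated with cells 5 min at room temperature. L-Leu-p-nitroanilide then added, 1 h at 37 °C. Inhibition from control and zero-setting OD; IC50 calculated; mean ± SD of three assays.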

[6] = tested on: ES2; experiment: Antimetastatic activity against human ES2 cells assessed as inhibition of invasion through transwell chamber with matrigel coating after 8 hrs by crystal voilet staining; type: functional, cell-based
In short: (§1)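 ES-2 cells (100,000 per insert) in RPMI-1640 with 1% FBS placed on Matrigel inserts rehydrated 2 h; lower chamber RPMI-1640 with 10% FBS. Compound at 10 and 100 μg/mL with 0.1% DMSO final added to upper chamber. Invasion 8 h at 37 °C in CO2. Non-invading cells swabbed off; remaining cells fixed and crystal-violet stained, counted in five random ×100 fields per insert. At least three experiments, triplicates.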

[7] = Antimetastatic activity against human ES2 cells assessed as inhibition of invasion through transwell chamber with matrigel coating at 10 to 100 ug/mL after 8 hrs by crystal voilet staining relative to control; type: functional; in short: as §1

Sequence of 72 kDa type IV collagenase (P08253 whole entry): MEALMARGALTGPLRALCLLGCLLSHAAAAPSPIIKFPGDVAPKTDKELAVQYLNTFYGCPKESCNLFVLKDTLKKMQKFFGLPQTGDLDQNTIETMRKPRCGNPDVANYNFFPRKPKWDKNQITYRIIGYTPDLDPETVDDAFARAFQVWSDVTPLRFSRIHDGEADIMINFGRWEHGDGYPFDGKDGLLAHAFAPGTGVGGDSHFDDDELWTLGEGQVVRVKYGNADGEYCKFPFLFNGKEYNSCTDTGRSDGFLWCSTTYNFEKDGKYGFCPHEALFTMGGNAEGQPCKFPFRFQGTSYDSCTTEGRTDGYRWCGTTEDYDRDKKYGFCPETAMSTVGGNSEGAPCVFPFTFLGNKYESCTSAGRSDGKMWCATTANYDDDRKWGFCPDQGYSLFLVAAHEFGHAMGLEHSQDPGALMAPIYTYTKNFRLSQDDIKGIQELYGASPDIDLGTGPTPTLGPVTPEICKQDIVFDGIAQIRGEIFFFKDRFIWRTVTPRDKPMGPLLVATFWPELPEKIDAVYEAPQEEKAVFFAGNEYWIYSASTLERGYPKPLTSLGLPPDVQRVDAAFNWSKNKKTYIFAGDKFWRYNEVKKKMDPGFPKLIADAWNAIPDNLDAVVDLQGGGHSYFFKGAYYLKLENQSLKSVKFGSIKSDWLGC
Sequence of Aminopeptidase N (Homo sapiens, UniProt P15144) (P15144 whole entry): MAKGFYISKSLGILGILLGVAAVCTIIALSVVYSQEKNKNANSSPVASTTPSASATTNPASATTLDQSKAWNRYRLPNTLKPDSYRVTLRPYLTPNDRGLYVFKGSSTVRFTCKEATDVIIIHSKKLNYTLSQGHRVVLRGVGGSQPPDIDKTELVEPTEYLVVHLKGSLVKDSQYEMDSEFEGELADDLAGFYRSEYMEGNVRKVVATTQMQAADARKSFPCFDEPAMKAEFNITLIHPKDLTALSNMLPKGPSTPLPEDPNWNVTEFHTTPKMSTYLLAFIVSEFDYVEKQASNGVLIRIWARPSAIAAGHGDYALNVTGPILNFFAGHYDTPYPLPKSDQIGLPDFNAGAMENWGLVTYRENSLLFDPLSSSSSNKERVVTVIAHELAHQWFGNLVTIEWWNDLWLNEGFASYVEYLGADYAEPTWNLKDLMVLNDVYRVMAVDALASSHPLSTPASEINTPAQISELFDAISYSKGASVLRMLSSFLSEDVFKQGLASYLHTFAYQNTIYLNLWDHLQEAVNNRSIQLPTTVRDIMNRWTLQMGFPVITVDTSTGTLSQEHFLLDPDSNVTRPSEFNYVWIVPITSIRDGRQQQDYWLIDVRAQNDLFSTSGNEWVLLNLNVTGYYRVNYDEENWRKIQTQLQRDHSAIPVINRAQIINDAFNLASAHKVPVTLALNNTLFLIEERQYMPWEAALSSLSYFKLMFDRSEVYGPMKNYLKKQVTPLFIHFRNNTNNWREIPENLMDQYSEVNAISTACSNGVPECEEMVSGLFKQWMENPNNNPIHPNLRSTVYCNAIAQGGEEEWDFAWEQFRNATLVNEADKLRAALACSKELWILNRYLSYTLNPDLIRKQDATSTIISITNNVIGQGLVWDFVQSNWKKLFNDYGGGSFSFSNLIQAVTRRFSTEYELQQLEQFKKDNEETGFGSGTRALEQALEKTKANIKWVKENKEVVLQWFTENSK

pIC50 [1]	Compound	other results
4.68	C[C@H](NC(=O)NCc1ccccc1)C(=O)NO	
5.25	O=C(NCc1ccccc1)N[C@@H](Cc1ccccc1)C(=O)NO	inhibition [2]: inactive; pIC50 [3]: 3.29; pIC50 [4]: < 3.30; pIC50 [5]: 4.80
< 4.00	C[C@H](NC(=O)NC(C)(C)C)C(=O)NO	
< 4.00	CC(C)(C)NC(=O)N[C@@H](Cc1ccccc1)C(=O)NO	
< 4.00	CC(C)[C@H](NC(=O)NC(C)(C)C)C(=O)NO	
4.74	CC(C)C[C@H](NC(=O)OCCc1ccccc1)C(=O)NO	
4.49	O=C(CNC(=O)NCc1ccccc1)NO	
< 4.00	CSCC[C@H](NC(=O)NCCc1ccccc1)C(=O)NO	
4.77	CC(C)[C@H](NC(=O)NCc1ccccc1)C(=O)NO	
< 4.00	CC(C)[C@H](NC(=O)NCCc1ccccc1)C(=O)NO	
5.19	O=C(NCCc1ccccc1)N[C@@H](Cc1ccccc1)C(=O)NO	
5.42	CSCC[C@H](NC(=O)NCc1ccccc1)C(=O)NO	pIC50 [3]: < 3.00; pIC50 [4]: < 3.30; pIC50 [5]: 4.66
5.39	CC[C@H](C)[C@H](NC(=O)NCc1ccccc1)C(=O)NO	inhibition [2]: inactive; pIC50 [3]: 3.11; pIC50 [4]: < 3.30; pIC50 [5]: 4.41
< 4.00	CC(C)C[C@H](NC(=O)NC1CCCCC1)C(=O)NO	
< 4.00	CC(C)(C)NC(=O)NCC(=O)NO	
4.68	C[C@H](NC(=O)NCCc1ccccc1)C(=O)NO	
5.04	CC(C)C[C@H](NC(=O)OCc1ccccc1)C(=O)NO	
5.96	CC(C)C[C@H](NC(=O)NCCc1ccccc1)C(=O)NO	inhibition [2]: inactive; pIC50 [3]: 4.02; inhibition [6]: Dose-dependent effect; inhibition (INH) [7]: 55%; pIC50 [4]: < 3.30; pIC50 [5]: 5.29
< 4.00	O=C(N[C@@H](Cc1ccccc1)C(=O)NO)N[C@@H](Cc1ccccc1)C(=O)NO	
< 4.00	CC[C@H](C)[C@H](NC(=O)NC(C)(C)C)C(=O)NO	
< 4.00	CC[C@H](C)[C@H](NC(=O)NCCc1ccccc1)C(=O)NO	
4.28	O=C(CNC(=O)NCCc1ccccc1)NO	
< 4.00	CC(C)C[C@H](NC(=O)N[C@@H](CC(C)C)C(=O)NO)C(=O)NO	
< 4.00	CC(C)C[C@H](NC(=O)NC(C)(C)C)C(=O)NO	
< 4.00	CSCC[C@H](NC(=O)NC(C)(C)C)C(=O)NO	
	CC(C)C[C@H](NC(=O)[C@@H](O)[C@H](N)Cc1ccccc1)C(=O)O [UBENIMEX]	pIC50 [3]: 3.31
